Source: ChEMBL document CHEMBL6078712, “Triterpenoid phthalimides as selective anti-cancer agents targeting mitochondrial apoptosis” (Eur J Med Chem, 2025)

Key:
CCRF-CEM = test: Cytotoxicity against human CCRF-CEM cells assessed as inhibition of cell growth incubated for 72 hrs by MTS assay; type: functional, cell-based
Method in brief: (§1)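 MTS assay on eight human cancer lines and two non-tumour fibroblast lines. IC50 is the concentration that inhibits cell growth by 50 %. SD typically up to 15 % of the mean.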

CEM-DNR = test: Cytotoxicity against human CEM-DNR cells assessed as inhibition of cell growth incubated for 72 hrs by MTS assay; type: functional, cell-based; method in brief: as §1
HCT-116 = test: Cytotoxicity against human HCT-116 cells assessed as inhibition of cell growth incubated for 72 hrs by MTS assay; type: functional, cell-based; conditions: HCT-116, 72 h; method in brief: as §1
HCT 116 TP53(-/-) = test: Cytotoxicity against human HCT116-p53-null cells assessed as inhibition of cell growth incubated for 72 hrs by MTS assay; type: functional, cell-based; method in brief: as §1
K562 = test: Cytotoxicity against human K562 cells assessed as inhibition of cell growth incubated for 72 hrs by MTS assay; type: functional, cell-based; conditions: K562, 72 h; method in brief: as §1
[1] = Cytotoxicity against human K562-Tax cells assessed as inhibition of cell growth incubated for 72 hrs by MTS assay; type: functional, cell-based; method in brief: as §1
A549 = test: Cytotoxicity against human A549 cells assessed as inhibition of cell growth incubated for 72 hrs by MTS assay; type: functional, cell-based; conditions: A549, 72 h; method in brief: as §1
U2OS = test: Cytotoxicity against human U2OS cells assessed as inhibition of cell growth incubated for 72 hrs by MTS assay; type: functional, cell-based; method in brief: as §1
[2] = Cytotoxicity against human BJ cells assessed as inhibition of cell growth incubated for 72 hrs by MTS assay; type: toxicity, cell-based; method in brief: as §1
[3] = Cytotoxicity against human MRC5 cells assessed as inhibition of cell growth incubated for 72 hrs by MTS assay; type: toxicity, cell-based; method in brief: as §1

| SMILES | IC50 (CCRF-CEM) | IC50 (CEM-DNR) | IC50 (HCT-116) | IC50 (HCT 116 TP53(-/-)) | IC50 (K562) | IC50 [1] | IC50 (A549) | IC50 (U2OS) | IC50 at 72 h [2] | IC50 at 72 h [3] |
| --- | --- | --- | --- | --- | --- | --- | --- | --- | --- | --- |
| CC1(C)[C@@H](O)CC[C@]2(C)[C@H]3CC[C@@H]4[C@H]5[C@H](c6ccc7c(c6)C(=O)NC7=O)CC[C@]5(C(=O)O)CC[C@@]4(C)[C@]3(C)CC[C@@H]12 | 26.3 µM | 20.7 µM | 31.1 µM | 34.9 µM | 35.3 µM | 17.3 µM | 26.6 µM | 38.5 µM | > 50 µM | > 50 µM |
| COC(=O)c1cc([C@@H]2CC[C@]3(C(=O)O)CC[C@]4(C)[C@H](CC[C@@H]5[C@@]6(C)CC[C@H](O)C(C)(C)[C@@H]6CC[C@]54C)[C@@H]23)cc(C)c1C(=O)OC | 14 µM | 6.78 µM | 16.3 µM | 16.1 µM | 12.1 µM | 7.21 µM | 10.4 µM | 19 µM | 33 µM | 32.4 µM |
| COC(=O)c1cc([C@@H]2CC[C@]3(CO)CC[C@]4(C)[C@H](CC[C@@H]5[C@@]6(C)CC[C@H](O)C(C)(C)[C@@H]6CC[C@]54C)[C@@H]23)cc(-c2ccccc2)c1C(=O)OC | > 50 µM | > 50 µM | > 50 µM | > 50 µM | > 50 µM | > 50 µM | > 50 µM | > 50 µM | > 50 µM | > 50 µM |
| CC(=O)O[C@H]1CC[C@]2(C)[C@H]3CC[C@@H]4[C@H]5[C@H](c6ccc7c(c6)C(=O)NC7=O)CC[C@]5(CO)CC[C@@]4(C)[C@]3(C)CC[C@H]2C1(C)C | 14 µM | 9.21 µM | 19.7 µM | 21.8 µM | 36 µM | 7.43 µM | > 50 µM | 34.5 µM | > 50 µM | 28.5 µM |
| Cc1cc([C@@H]2CC[C@]3(C(=O)O)CC[C@]4(C)[C@H](CC[C@@H]5[C@@]6(C)CC[C@H](O)C(C)(C)[C@@H]6CC[C@]54C)[C@@H]23)cc2c1C(=O)NC2=O | 7.97 µM | 8.76 µM | 25.9 µM | 27.2 µM | > 50 µM | 7.2 µM | > 50 µM | 24.8 µM | > 50 µM | 34.3 µM |
| COc1ccc(N2C(=O)c3ccc([C@@H]4CC[C@]5(COC(C)=O)CC[C@]6(C)[C@H](CC[C@@H]7[C@@]8(C)CC[C@H](OC(C)=O)C(C)(C)[C@@H]8CC[C@]76C)[C@@H]45)cc3C2=O)cc1 | > 50 µM | > 50 µM | > 50 µM | > 50 µM | > 50 µM | > 50 µM | > 50 µM | > 50 µM | > 50 µM | > 50 µM |
| CC1(C)[C@@H](O)CC[C@]2(C)[C@H]3CC[C@@H]4[C@H]5[C@H](c6ccc7c(c6)C(=O)N(c6ccc(C#N)cc6)C7=O)CC[C@]5(C(=O)O)CC[C@@]4(C)[C@]3(C)CC[C@@H]12 | 19.8 µM | 27.3 µM | > 50 µM | > 50 µM | > 50 µM | 12.7 µM | > 50 µM | > 50 µM | > 50 µM | > 50 µM |
| CC1(C)[C@@H](O)CC[C@]2(C)[C@H]3CC[C@@H]4[C@H]5[C@H](c6cc7c(c(-c8ccccc8)c6)C(=O)N(c6ccc(C#N)cc6)C7=O)CC[C@]5(C(=O)O)CC[C@@]4(C)[C@]3(C)CC[C@@H]12 | 14.2 µM | > 50 µM | > 50 µM | > 50 µM | > 50 µM | > 50 µM | > 50 µM | > 50 µM | > 50 µM | > 50 µM |
| CC(=O)O[C@H]1CC[C@]2(C)[C@H]3CC[C@@H]4[C@H]5[C@H](c6ccc7c(c6)C(=O)N(c6cc[nH]n6)C7=O)CC[C@]5(C(=O)O)CC[C@@]4(C)[C@]3(C)CC[C@H]2C1(C)C | 18.7 µM | 25.4 µM | 24 µM | 30.1 µM | 29.4 µM | 21.1 µM | 27.1 µM | 26.2 µM | 30 µM | 28.3 µM |
| CC1(C)[C@@H](O)CC[C@]2(C)[C@H]3CC[C@@H]4[C@H]5[C@H](c6ccc(C(=O)O)c(C(=O)O)c6)CC[C@]5(C(=O)O)CC[C@@]4(C)[C@]3(C)CC[C@@H]12 | > 50 µM | > 50 µM | > 50 µM | > 50 µM | > 50 µM | > 50 µM | > 50 µM | > 50 µM | > 50 µM | > 50 µM |
| CC(=O)Nc1ccc(N2C(=O)c3cc([C@@H]4CC[C@]5(C(=O)O)CC[C@]6(C)[C@H](CC[C@@H]7[C@@]8(C)CC[C@H](OC(C)=O)C(C)(C)[C@@H]8CC[C@]76C)[C@@H]45)cc(-c4ccccc4)c3C2=O)cc1 | 8.08 µM | > 50 µM | 16.8 µM | 28.4 µM | 27.9 µM | > 50 µM | 34.6 µM | 18.8 µM | > 50 µM | 33.7 µM |
| CC1(C)[C@@H](O)CC[C@]2(C)[C@H]3CC[C@@H]4[C@H]5[C@H](c6cc(C#N)c(C#N)c(-c7ccccc7)c6)CC[C@]5(C(=O)O)CC[C@@]4(C)[C@]3(C)CC[C@@H]12 | 5.99 µM | 13.7 µM | 26 µM | 31.6 µM | 27.8 µM | 7 µM | 20.7 µM | 19.2 µM | 36.2 µM | 25.7 µM |
| CC(=O)OC[C@]12CC[C@@H](c3ccc4c(c3)C(=O)NC4=O)[C@@H]1[C@H]1CC[C@@H]3[C@@]4(C)CC[C@H](OC(C)=O)C(C)(C)[C@@H]4CC[C@@]3(C)[C@]1(C)CC2 | > 50 µM | > 50 µM | > 50 µM | > 50 µM | > 50 µM | > 50 µM | > 50 µM | > 50 µM | > 50 µM | > 50 µM |
| COC(=O)c1cc([C@@H]2CC[C@]3(C(=O)O)CC[C@]4(C)[C@H](CC[C@@H]5[C@@]6(C)CC[C@H](O)C(C)(C)[C@@H]6CC[C@]54C)[C@@H]23)cc(-c2ccccc2)c1C(=O)OC | 6.3 µM | 4.85 µM | 5.46 µM | 6.17 µM | 6.12 µM | 4.36 µM | 4.44 µM | 9.94 µM | 36.3 µM | 30.2 µM |
| COc1ccc(N2C(=O)c3ccc([C@@H]4CC[C@]5(CO)CC[C@]6(C)[C@H](CC[C@@H]7[C@@]8(C)CC[C@H](OC(C)=O)C(C)(C)[C@@H]8CC[C@]76C)[C@@H]45)cc3C2=O)cc1 | > 50 µM | > 50 µM | > 50 µM | > 50 µM | > 50 µM | > 50 µM | > 50 µM | > 50 µM | > 50 µM | > 50 µM |
| CC(=O)OC[C@]12CC[C@@H](c3cc4c(c(-c5ccccc5)c3)C(=O)NC4=O)[C@@H]1[C@H]1CC[C@@H]3[C@@]4(C)CC[C@H](OC(C)=O)C(C)(C)[C@@H]4CC[C@@]3(C)[C@]1(C)CC2 | > 50 µM | > 50 µM | > 50 µM | > 50 µM | > 50 µM | > 50 µM | > 50 µM | > 50 µM | > 50 µM | > 50 µM |
| COC(=O)c1ccc([C@@H]2CC[C@]3(CO)CC[C@]4(C)[C@H](CC[C@@H]5[C@@]6(C)CC[C@H](O)C(C)(C)[C@@H]6CC[C@]54C)[C@@H]23)cc1C(=O)OC | > 50 µM | 19.7 µM | > 50 µM | > 50 µM | > 50 µM | 10.3 µM | > 50 µM | > 50 µM | > 50 µM | > 50 µM |
| COc1ccc(N2C(=O)c3cc([C@@H]4CC[C@]5(C(=O)O)CC[C@]6(C)[C@H](CC[C@@H]7[C@@]8(C)CC[C@H](O)C(C)(C)[C@@H]8CC[C@]76C)[C@@H]45)cc(-c4ccccc4)c3C2=O)cc1 | 13.6 µM | > 50 µM | > 50 µM | > 50 µM | > 50 µM | 27.9 µM | > 50 µM | > 50 µM | > 50 µM | > 50 µM |
| COc1ccc(N2C(=O)c3ccc([C@@H]4CC[C@]5(C(=O)O)CC[C@]6(C)[C@H](CC[C@@H]7[C@@]8(C)CC[C@H](O)C(C)(C)[C@@H]8CC[C@]76C)[C@@H]45)cc3C2=O)cc1 | 11.1 µM | 9.85 µM | > 50 µM | > 50 µM | > 50 µM | 5.35 µM | 28.1 µM | 27.5 µM | > 50 µM | > 50 µM |
